The source of these data is ChEMBL document CHEMBL3045178, “Metabolites from Aspergillus fumigatus, an endophytic fungus associated with Melia azedarach, and their antifungal, antifeedant, and toxic activities” (J Agric Food Chem, 2012).

Data set [1] can be described thus: Toxicity in Artemia salina (brine shrimp) […]. The data set is classed as organism-based. The following applies: in vivo.
The next data set deals with Mythimna separata. Briefly: Antifeedant activity against Mythimna separata (Oriental armyworm) larvae assessed as antifeedant index by area of the leaf consumed. The data set is classed as functional. Also on record: concentration or dose not given beside the values. The essentials:
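Positive control prepared at 10 mg/mL in acetone; leaves treated with acetone alone served as control. Ten treated leaves and 10 larvae per Petri dish lined with moistened filter paper. Held at 25 ± 2 °C, 12L:12D, 65−80% rh. Leaf area consumed recorded after 48 h. AFI = (C − T)/C × 100%, from control and treated areas consumed. Three repetitions.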

In a further data set the test system is Alternaria solani. In words: Antifungal activity against Alternaria solani at 28 degC after 48 hr microbroth dilution method. The data set is classed as functional. An outline of the steps: (§1)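 Plant-pathogenic fungi isolated from infected plant organs. Fungi grown 18 h in PD medium at 28 ± 0.5 °C and 150 rpm, then diluted to about 1 × 10^6 CFU in PD medium. Compounds at 2 mg/mL DMSO stock, serially diluted in triplicate in PD medium in 96-well plates before the fungal suspension was added. DMSO served as negative control. After 48 h at 28 ± 0.5 °C, MIC taken as the lowest concentration with no visible growth.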
For orientation: Dilution methods test growth across graded concentrations, often in twofold steps.

Another data set deals with Alternaria alternata. In words: Antifungal activity against Alternaria alternata at 28 degC after 48 hr microbroth dilution method. It is filed as functional. An outline of the steps: as §1
The subject of data set [2] is Colletotrichum gloeosporioides. In words: Antifungal activity against Colletotrichum gloeosporioides at 28 degC after 48 hr microbroth dilution method. It is filed as functional. An outline of the steps:
as §1

The test system of another data set is Fusarium solani. Briefly: Antifungal activity against Fusarium solani at 28 degC after 48 hr microbroth dilution method. The data set is classed as functional. The essentials: as §1
Data set [3] concerns Fusarium oxysporum f. sp. niveum. Briefly: Antifungal activity against Fusarium oxysporum f. sp. niveum at 28 degC after 48 hr microbroth dilution method. The data set is classed as functional. An outline of the steps:
as §1

The subject of data set [4] is Fusarium oxysporum f. sp. vasinfectum. In words: Antifungal activity against Fusarium oxysporum f. sp. vasinfectum at 28 degC after 48 hr microbroth dilution method. The data set is classed as functional. An outline of the steps:
as §1

A further data set has as its system Fusarium graminearum. In words: Antifungal activity against Fusarium graminearum at 28 degC after 48 hr microbroth dilution method. It is filed as functional. The essentials: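 Microbroth dilution in PD medium. Fungi were grown 18 h at 28 ± 0.5 °C and 150 rpm, then diluted to about 1 × 10^6 CFU. Compounds (2 mg/mL DMSO stock) were serially diluted in triplicate and fungal suspension added. Incubated 48 h at 28 ± 0.5 °C. MIC was the lowest concentration with no visible growth. Controls: DMSO, carbendazim, hymexazol.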

Another data set has as its system Botrytis cinerea. Briefly: Antifungal activity against Botryotinia fuckeliana at 28 degC after 48 hr microbroth dilution method. It is filed as functional. An outline of the steps:
as §1

Broadly, the LC50 is the concentration that kills 50% of the test population. Usually MIC stands for the least concentration at which growth counts as inhibited.

In brackets after ≈: the same amount, converted by molar mass. Bounds are passed on as bounds.

In [1], `COc1ccc2c(C[C@@H]3NC(=O)[C@@H]4CCCN4C3=O)c(CC=C(C)C)[nH]c2c1` [TRYPROSTATIN A] showed an LC50 of 44.8 µg/mL (≈ 117 µM).
As for `C[C@@H]1NC(=O)[C@H]2CCCN2C1=O`, the LC50 in data set [1] was greater than 100 µg/mL.
The same measure, in the same setting: then `CC/C=C/[C@H](O)[C@H](O)C1=C(C)C(=O)[C@]2(O1)C(=O)N[C@@](OC)(C(=O)c1ccccc1)[C@H]2O` [PSEUROTIN A1], with greater than 100 µg/mL.
As to `O=c1cc[nH]c(=O)[nH]1` [URACIL], the LC50 in data set [1] was greater than 100 µg/mL.
Regarding `CC(=O)O[C@@H]1C[C@H](O)[C@@]23CO[C@@H](O)[C@]1(C)[C@@H]2C[C@@H](O)[C@]1(C)[C@@H]3C(=O)[C@H](OC(C)=O)[C@@]2(C)[C@H](c3ccoc3)C[C@H]3O[C@]321` [TOOSENDANIN], in data set [1], the LC50 was less than 1 µg/mL. Moreover, the AFI in the data set on Mythimna separata is 97.5%.
As to `CC(=O)O[C@H]1C[C@@]2(C)[C@@H](CC[C@H]3[C@@]4(C)C=CC(=O)[C@@H](C)[C@@H]4[C@H](OC(C)=O)C(=O)[C@@]32C)/C1=C(\CCC=C(C)C)C(=O)O` [HELVOLIC ACID], the minimum inhibitory concentration (MIC) in the data set with Alternaria solani was determined as 12.5 µg/mL (≈ 22 µM); against Alternaria alternata, 6.25 µg/mL (≈ 11 µM); in [2] it was 6.25 µg/mL (≈ 11 µM); in the data set with Fusarium solani, 50 µg/mL (≈ 87.9 µM); in [3], 12.5 µg/mL (≈ 22 µM); in data set [4], 25 µg/mL (≈ 44 µM). Further, the minimal inhibitory concentration (MIC) against Fusarium graminearum and against Botrytis cinerea was 6.25 µg/mL (≈ 11 µM) throughout. For the same molecule, the LC50 in data set [1] came out at 73.7 µg/mL (≈ 130 µM). Further, the AFI in the data set on Mythimna separata came to 7.5%.
As for `C[C@H]1C(=O)N2c3ccccc3[C@@]3(O)C[C@@H]4C(=O)N[C@](C)(c5nc6ccccc6c(=O)n54)N1[C@@H]23` [FUMIQUINAZOLINE D], the minimum inhibitory concentration (MIC) against Alternaria solani was 25 µg/mL (≈ 56.4 µM); in the data set with Alternaria alternata, 25 µg/mL (≈ 56.4 µM); in [2] it was 25 µg/mL (≈ 56.4 µM); in the data set with Fusarium solani it was greater than 100 µg/mL; in data set [3], 50 µg/mL (≈ 113 µM); in data set [4], 50 µg/mL (≈ 113 µM). The minimum inhibitory concentration (MIC) in the data set on Fusarium graminearum and against Botrytis cinerea was 25 µg/mL (≈ 56.4 µM) in each case. For the same molecule, in [1], the 50% lethal concentration (LC50) is greater than 100 µg/mL. In addition, the AFI with Mythimna separata is 10%.
With `C[C@@H]1NC(=O)[C@@H](Cc2c[nH]c3ccccc23)n2c1nc1ccccc1c2=O` [FUMIQUINAZOLINE F], the MIC in the data set on Alternaria solani amounted to 25 µg/mL (≈ 69.8 µM); in the data set with Alternaria alternata, 12.5 µg/mL (≈ 34.9 µM); in data set [2] it was 12.5 µg/mL (≈ 34.9 µM); in the data set with Fusarium solani, 50 µg/mL (≈ 140 µM); in [3], 25 µg/mL (≈ 69.8 µM); in data set [4], 50 µg/mL (≈ 140 µM). In addition, the MIC against Fusarium graminearum and against Botrytis cinerea was 12.5 µg/mL (≈ 34.9 µM) in each case. For the same molecule, in data set [1], the median lethal concentration (LC50) was 55.3 µg/mL (≈ 154 µM). For the same molecule, the AFI in the data set on Mythimna separata is 30%.
For `COc1ccc2c(c1)NC(=O)[C@@]21C=C2C(=O)N3CCC[C@H]3C(=O)N2[C@H]1C=C(C)C` [SPIROTRYPROSTATIN B], in [1], the LC50 was greater than 100 µg/mL.
Consider `COC(=O)Nc1nc2ccccc2[nH]1` [CARBENDAZIM], for which the MIC against Alternaria solani worked out at 12.5 µg/mL (≈ 65.4 µM); with Alternaria alternata, 6.25 µg/mL (≈ 32.7 µM); in [2], 6.25 µg/mL (≈ 32.7 µM); against Fusarium solani, 25 µg/mL (≈ 131 µM); in [3] it was 12.5 µg/mL (≈ 65.4 µM); in [4], 25 µg/mL (≈ 131 µM). In addition, the MIC in the data set with Fusarium graminearum is 6.25 µg/mL (≈ 32.7 µM); in the data set with Botrytis cinerea it was 12.5 µg/mL (≈ 65.4 µM).
For `CC(C)C[C@@H]1NC(=O)[C@@H]2CC(O)CN2C1=O` (stereo partly drawn), the LC50 in data set [1] is greater than 100 µg/mL.
As to `O=C1N[C@@H](Cc2ccccc2)C(=O)N2C[C@H](O)C[C@H]12`, in data set [1], the LC50 is greater than 100 µg/mL.
Same read-out and setting: then `CC(C)=CCc1cccc2c(C[C@@H]3NC(=O)[C@H](C)NC3=O)c[nH]c12` [TEREZINE D], with greater than 100 µg/mL.
With `O=C1CCC(O)c2cccc(O)c21` (stereo not drawn) [4,8-DIHYDROXY-1-TETRALONE], the minimal inhibitory concentration (MIC) against Alternaria solani came to 12.5 µg/mL (≈ 70.2 µM); with Alternaria alternata it was 12.5 µg/mL (≈ 70.2 µM); in data set [2], 12.5 µg/mL (≈ 70.2 µM); in the data set on Fusarium solani it was 50 µg/mL (≈ 281 µM); in [3] it was 25 µg/mL (≈ 140 µM); in data set [4] it was 50 µg/mL (≈ 281 µM). Also, the MIC in the data set with Fusarium graminearum and against Botrytis cinerea was 12.5 µg/mL (≈ 70.2 µM) in each case. Also, the LC50 in data set [1] worked out at 52.7 µg/mL (≈ 296 µM).
Regarding `O=C1N[C@@H](CO)C(=O)N2C[C@H](O)C[C@@H]12`, the LC50 in data set [1] is greater than 100 µg/mL.
For the molecule `COc1ccc2c3c([nH]c2c1)[C@H](C=C(C)C)N1C(=O)[C@@H]2CCCN2C(=O)[C@@]1(O)[C@H]3OC` [CYCLOTRYPROSTATIN B], the MIC amounted to 12.5 µg/mL (≈ 29.4 µM) with Alternaria solani; 12.5 µg/mL (≈ 29.4 µM) with Alternaria alternata; 12.5 µg/mL (≈ 29.4 µM) in data set [2]; 25 µg/mL (≈ 58.8 µM) against Fusarium solani; 12.5 µg/mL (≈ 29.4 µM) in data set [3]; 25 µg/mL (≈ 58.8 µM) in data set [4]. Also, the MIC against Fusarium graminearum and in the data set on Botrytis cinerea was 12.5 µg/mL (≈ 29.4 µM) throughout. This molecule also returned an LC50 in data set [1] of 37.9 µg/mL (≈ 89.1 µM).
For the molecule `O=C1NCC(=O)N2CCC[C@@H]12` [CYCLO(PROLYLGLYCYL)], the LC50 in [1] is greater than 100 µg/mL.
